In the library only some 3.5% were active in any assay of this set; here they are far more common.
FN deposit inh: fibronectin deposition inhibition | AH1F fibroblasts, Alexa488-fibronectin deposition fluorescence, overnight | inhibition, % at 12.6 µM | 350,000 tested, 0.086% active | AID 743247;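 active = mean inhibition across replicates of 30% or more, regardless of how many single replicates reach that level; inconclusive = mean under 30% yet at least half of replicates reach 30%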;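 note: positive control wells lacked labelled fibronectin entirely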
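test system = AH1F fibroblasts assembling fluorescent fibronectin matrix | quantity = 10000 AH1F cells per well | buffer or medium = DMEM plus 2% serum, read in PBS | doses = single dose, pinned | incubation = 1 h cell attachment, overnight exposure to compound and label | detection = fluorescence at 485 nm excitation, 525 nm emission | read-out basis = inhibition from reduced deposited-fibronectin fluorescence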
PGC1a acetyl inh: modulators of PGC1a acetylation. U2OS PGC1a acetylation, AlphaScreen anti-acetyl-lysine; with virally co-expressed GCN5 acetyltransferase. inhibition, % at 15.6 µM. 350,000 tested, 0.17% active. AID 651687;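 active = every replicate shows inhibition of at least 40%; inconclusive = mean inhibition at least 40% but some replicate below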;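 note: 0% = neutral control wells and 100% = positive control wells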
PglD inh: inhibitors of Campylobacter jejuni PglD acetyltransferase | purified PglD enzyme, DTNB colorimetric CoA detection | inhibition, % at 12.5 µM | 360,000 tested, 0.098% active; in the data active = inhibition above about 16%, passing the limit was not always enough; inconclusive = no clear call, values can overlap the other calls
DENV2 CPE rescue: protects cells from dengue virus 2 cytopathic effect. DENV2-infected cells, cytopathic effect rescue, plate reader. CPE inhibition, % at 9.99 µM. 350,000 tested, 1.7% active. AID 651640; in the data active = CPE inhibition above about 20%, passing the limit was not always enough; inconclusive = no clear call, values can overlap the other calls; tested in BHK-21 cells;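 note: 0% = median of neutral control wells and 100% = median of positive control wells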
Ecoli rRNA inh: inhibitors of bacterial rRNA selective over humanized ribosomes. E. coli WT GFP vs humanized-ribosome RFP mutants, fluorescence, 24 h; hits give low values; DMSO median 0, no signal -100. GFP signal change (wild-type ribosome), % (no concentration beside the values). 350,000 tested, 1.6% active. AID 720706;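 active = significant combined selectivity score with lowered wild-type GFP, culture density cut under 30%, mutant RFP and density less affected; inactive = any of these conditions unmet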
Env fusion inh: inhibitors of HIV Env-mediated cell fusion; AID 651610; HeLa-JRFL Env/CEM21 cell fusion, luciferase; 360,000 tested, 1.1% active; inhibition, % at 12.3 µM;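 active = mean replicate inhibition score of at least 50 and every replicate individually at or above 50; inconclusive = only one of the two criteria met; inactive = mean below 50 and not all replicates reaching 50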;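 note: 0% = plate neutral controls and 100% = maraviroc near 300 nM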
* = called active by the depositor; ? = inconclusive; . = not tested or not shown; ! = not active in a repeat; [ ] = another dose, or the depositor's remark.

SMILES	FN deposit inh	PGC1a acetyl inh	PglD inh	DENV2 CPE rescue	Ecoli rRNA inh	Env fusion inh
C[C@H](O)[C@@H]1CN2CCc3ccc(-c4ccc5c(c4)OCO5)cc3[C@@H]2C[C@@H]1N(C)Cc1ccccc1	-4	.	.	3	-39	22
C[C@@H]1CN([C@@H](C)CO)C(=O)Cc2cc(NC(=O)Nc3cccc4ccccc34)ccc2O[C@@H]1CN(C)S(=O)(=O)c1ccc(F)cc1	.	5	4	-14	4	13[16.7 µM]
Cc1ccc(NC(=O)c2cc(C)n(-c3ccccc3)c2C)cc1	3	0	10	0	-18	-202
O=C(c1cccc(F)c1)N1C[C@H]2[C@@H](c3ccccc31)[C@@H](CO)N2C(=O)c1cccc(F)c1	16	3	3	21*	-1	.
O=C(Nc1ccc(F)cc1)N1[C@@H]2CNC[C@H]1C2c1ccc(/C=C/c2ccccc2)cc1 (some centres undefined)	-6	3	.	-10	-60	.
Cc1c(C)c2c(OCC(=O)N3CCC(O)CC3)cc3c(c2oc1=O)CCC(C)(C)O3	.	-8	3	47*	.	.
C[C@@H]1CN([C@@H](C)CO)C(=O)Cc2cc(NS(=O)(=O)c3ccccc3)ccc2O[C@@H]1CN(C)S(=O)(=O)c1cccs1	.	9	-1	5	-2	7[16.7 µM]
CCO[C@H]1OC(C(=O)N2CCN(Cc3ccccc3)CC2)=C[C@@H](c2ccccc2)[C@@H]1CCCO	4	-30	0	4	-32*	13
O=C(Nc1ccccc1F)N1CCCCN2[C@H](CO)[C@H](c3ccc(-c4cccnc4)cc3)[C@H]2C1	.	4	-8	27*	-4	.
CO[C@H]1CN(C)C(=O)c2ccc(NC(=O)C3CCC3)cc2OC[C@H](C)N(Cc2nccs2)C[C@@H]1C	-10	.	1	6	-3	.
CC1=CC(C)(C)N2C(=O)C3(NCCc4c3[nH]c3ccccc43)c3cc(C)cc1c32 (centres undefined)	-14	-5	-9	-3	-8	17
CCOc1ccc(Nc2ncnc3ccc([N+](=O)[O-])cc23)cc1	4	50*	.	-5	-1	38
Cc1ccc(C#N)c(SCc2cccc(Br)c2)n1	-7	5	0	1	.	4
O=C(Nc1ccccc1Cl)c1cc(C2CCCCN2C(=O)C2CCCCC2)on1 (centres undefined)	2	-3	0	9	-15	16
O=C(c1cc(COc2cccc3cnccc23)on1)N1CCCC(CCCO)C1 (centres undefined)	16	.	-3	4	-12	57*
CCCNC(=O)Nc1ccc2c(c1)C(=O)N(C)C[C@@H](OC)[C@H](C)CN[C@@H](C)CO2	-1	5	3	-10	1	11[16.7 µM]
C[C@H](CO)N1C[C@H](C)[C@H](CN(C)S(=O)(=O)c2ccccc2)Oc2ccc(NC(=O)CCCCCC(=O)Nc3ccccc3N)cc2CC1=O	.	-7	-1	-11	0	57*[16.7 µM]
COC(=O)c1ccc(CN2CC(=O)N3[C@H](C2)[C@H](c2ccc(Br)cc2)[C@@H]3CO)cc1	.	.	.	.	-4	.
COc1cccc2c1C(=O)c1c(O)c3c(c(O)c1C2=O)CC(O)(C(C)=O)CC3OC1CC(N(C)C)C(O)C(C)O1 (centres undefined)	15	?	.	-6	20	58*
O=C(COc1ccc2c(-c3ccccc3)cc(=O)oc2c1)NC1CCS(=O)(=O)C1 (centres undefined)	.	-3	0	143*	9	.
COc1ccc(S(=O)(=O)Nc2ccc3c(c2)CC(=O)N([C@@H](C)CO)C[C@@H](C)[C@@H](CN(C)C(=O)NC(C)C)O3)cc1	-2	-8	3	7	7	6[16.7 µM]
C[C@H](NC(=O)C[C@@H]1C[C@@H]2c3cc(NC(=O)c4cccnc4)ccc3O[C@@H]2[C@H](CO)O1)c1ccccc1	.	0	0	-3	2	7[16.7 µM]
CCOC(=O)c1ccc(NC(=O)CN2CCN(c3ccccc3)CC2)cc1	.	-1	-21	.	.	.
O=C(NC1=NCCS1)C1COc2ccccc2O1 (centres undefined)	0	11	4	.	.	98*
Cc1nc(N2C(=O)C(=O)/C(=C(/O)c3ccccc3)C2c2ccco2)sc1C (centres undefined)	.	.	2	.	.	.
SMILES	FN deposit inh	PGC1a acetyl inh	PglD inh	DENV2 CPE rescue	Ecoli rRNA inh	Env fusion inh
COc1ccc(-c2ccccc2[C@H]2[C@@H]3C=CC[C@@H](C)[C@@H]3C(=O)N2Cc2ccccc2)cc1	.	-36	3	-2	-1	126*
CC(C)NC(=O)Nc1ccc2c(c1)CC(=O)N([C@@H](C)CO)C[C@@H](C)[C@H](CN(C)S(=O)(=O)c1cn(C)cn1)O2	.	-10	-2	7	2	15[16.7 µM]
COc1ccc(S(=O)(=O)N2CCCCN3[C@H](CO)[C@@H](c4ccc(-c5cccnc5)cc4)[C@@H]3C2)cc1	.	-4	-9	-2	-5	.
CCS(=O)(=O)N1[C@H](CO)[C@@H](c2ccc(C#Cc3ccccc3F)cc2)[C@@H]1C#N	.	-3	-2	?	-48	.
OC(c1ccc(F)c(F)c1)c1nc(-c2ccccc2)cs1 (centres undefined)	6	14	6	7	-70	0
C[C@H]1CN([C@@H](C)CO)C(=O)c2cccc(NC(=O)c3ccc(-c4nccs4)cc3)c2O[C@@H]1CN(C)S(=O)(=O)c1cccs1	0	-3	1	2	-1	-8[16.7 µM]
COc1cc(/C=N/Nc2ccccc2)ccc1O	0	4	-1	6	-2	-2
C(=C\c1ccccc1)/CN1CCN(c2ncnc3c2oc2ccccc23)CC1	19	9	.	.	.	78*
C[C@@H]1CCCCO[C@@H](CN(C)C(=O)NC2CCCCC2)[C@H](C)CN([C@H](C)CO)C(=O)c2cc(NS(C)(=O)=O)ccc2O1	-7	-7	-1	5	1	-12[16.7 µM]
COc1ccccc1NC(=O)CSc1ccc(-c2cccs2)nn1	9	.	.	6	-27*	9
C[C@@H]1CN([C@H](C)CO)C(=O)c2cccc(NC(=O)C3CCOCC3)c2O[C@@H]1CN(C)Cc1ccc(C(=O)Nc2ccccc2N)cc1	.	14	-1	47*	5	.
Cc1cc(N2CCCC2)ccc1NC(=O)COc1cccc(C(F)(F)F)c1	.	.	-10	20	6	59*
C[C@@H]1CCCCO[C@H](CN(C)C(=O)NC2CCCCC2)[C@H](C)CN([C@@H](C)CO)C(=O)c2cc(NS(=O)(=O)c3ccc(F)cc3)ccc2O1	2	-13	1	51*	-2	-57[16.7 µM]
O=C(CCCSc1nc2ccccc2[nH]1)NC(c1ccccc1)c1ccccc1	-4	.	.	-1	-40*	32
COc1cccc(NC(=O)Nc2ccc3c(c2)C(=O)N(C)C[C@@H](OC)[C@@H](C)CN(C)[C@H](C)CO3)c1	8	2	3	26*	-2	12[16.7 µM]
CC(C)NC(=O)Nc1ccc2c(c1)C(=O)N([C@@H](C)CO)C[C@H](C)[C@@H](CN(C)C(=O)NC1CCCCC1)OCCCC[C@@H](C)O2	.	2	4	0	1	7[16.7 µM]
CCNS(=O)(=O)c1ccc(Br)c(C(=O)OC(C)C(=O)NCC2CCCCC2)c1 (centres undefined)	-3	2	0	43*	-2	4
CCCCCCNC(=O)O[C@H]1Cn2c(=O)ccc(=O)n2[C@@H]2CN(S(=O)(=O)c3ccc(C)cc3)C[C@]12O	6	15	-1	8	-26*	6
C[C@H](CO)N1C[C@H](C)[C@@H](CN(C)Cc2ccc(C(=O)O)cc2)Oc2ccc(NC(=O)NC3CCCCC3)cc2C1=O	.	-7	2	45*	-2	.

Screens: PubChem BioAssay, Broad Institute
